Reference: ChEMBL document CHEMBL1123276, “Analgetic and antiinflammatory 7-aroylbenzofuran-5-ylacetic acids and 7-aroylbenzothiophene-5-ylacetic acids” (1986)

How the values were obtained:
Type in all cases: functional
[1] = test system: Mus musculus; experiment: Inhibition of phenylquinone -induced writhing in male mice by p.o. administration 20 min prior to i.p. phenylquinone (relative to aspirin).
Procedure, shortened: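 Male mice, 18-20 g, dosed orally in the same aqueous saline/CMC/polysorbate 80/benzyl alcohol vehicle 20 min before intraperitoneal phenylquinone. Writhing observed for 10 min. Potency vs aspirin derived from dose-response curves by analysis of variance. Eight mice per dose group.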

[2] = test system: Rattus norvegicus; experiment: Anti-inflammatory activity against carrageenan-induced paw edema in female rats relative to phenylbutazone by p.o. administration.
Procedure, shortened: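 Test agents given in saline/0.5% carboxymethylcellulose/0.4% polysorbate 80/0.9% benzyl alcohol aqueous vehicle. Rats killed 4 h after dosing, and both hindpaws excised and weighed. Potency vs phenylbutazone taken from dose-response plots of mean % weight increase of treated over untreated paw. Six rats per dose, at least four doses, linear parallel curves, analysis of variance.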

[3] = test system: Rattus norvegicus; experiment: Chronic gastrointestinal erosive activity in male rats by the oral administration was determined.
Procedure, shortened: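 Male Cox/SD rats, 190-220 g, acclimated about 1 week. Dosed orally once daily in phosphate-buffered saline (1 mL/100 g) for 7 consecutive days, 5 rats per dose. Food withdrawn on the last dosing day. Killed one day after the last dose, with body weight recorded at start and at sacrifice. Stomach and small intestine scored blind for lesions.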

[4] = organism: Mus musculus; experiment: Dose required for the inhibition of phenylquinone-induced writhing in male mice

| SMILES | Relative potency [1] | Relative potency [2] | ED50 [3] | ED50 ([3]; Rattus norvegicus, po) | ED50 [4] |
| --- | --- | --- | --- | --- | --- |
| O=C(O)Cc1cc(C(=O)c2ccccc2)c2sccc2c1 | 0.4 | 0.6 | – | – | – |
| O=C(O)Cc1cc2c(c(C(=O)c3ccccc3)c1)SCC2 | <1 | 0.6 | – | – | – |
| O=C(O)Cc1cc(C(=O)c2ccc(Cl)cc2)c2occc2c1 | 33.9 | 0.6 | – | – | – |
| CC(C(=O)O)c1cc(C(=O)c2ccc(Cl)cc2)c2occc2c1 (stereo not drawn) | 42.9 | 2 | – | – | – |
| C[S+]([O-])c1ccc(C(=O)c2cc(CC(=O)O)cc3ccoc23)cc1 (stereo not drawn) | 7.5 | 1.8 | – | – | – |
| CC(C(=O)O)c1cc(C(=O)c2ccccc2)c2occc2c1 (stereo not drawn) | 42.4 | 1.8 | – | – | – |
| O=C(O)Cc1cc(C(=O)c2ccc(Cl)cc2)c2sccc2c1 | 7 | 1.5 | – | – | – |
| COc1ccc(C(=O)c2cc(CC(=O)O)cc3ccoc23)cc1 | 33 | 1 | – | – | – |
| CS(=O)(=O)c1ccc(C(=O)c2cc(CC(=O)O)cc3ccoc23)cc1 | <1 | – | – | – | – |
| CC(C(=O)O)c1cc(C(=O)c2ccc(C=O)cc2)c2occc2c1 (stereo not drawn) | 45 | 1.3 | – | – | – |
| CSc1ccc(C(=O)c2cc(CC(=O)O)cc3c2OCC3)cc1 | 8 | 0.2 | – | – | – |
| O=C(O)Cc1cc2c(c(C(=O)c3ccc(Cl)cc3)c1)OCC2 | 7 | 0.8 | – | – | – |
| O=C(O)Cc1cc2c(c(C(=O)c3ccccc3)c1)OCC2 | 0.25 | 0.7 | – | – | – |
| O=C(O)Cc1cc2c(c(C(=O)c3ccc(Cl)cc3)c1)SCC2 | 0.6 | 0.6 | – | – | – |
| CSc1ccc(C(=O)c2cc(C(C)C(=O)O)cc3ccoc23)cc1 (stereo not drawn) | 25 | 18.6 | ≤ 1 mg/kg | – | – |
| O=C(O)Cc1cc(C(=O)c2ccccc2)c2occc2c1 | 40 | 1 | – | – | – |
| COc1ccc2c(c1)c(CC(=O)O)c(C)n2C(=O)c1ccc(Cl)cc1 [INDOMETHACIN] | 60 | 16 | – | 3 mg/kg | 1.16 mg/kg |
| CSc1ccc(C(=O)c2cc(CC(=O)O)cc3ccoc23)cc1 [TIFURAC] | 57 | 3 | – | ≥ 90 mg/kg | 1.2 mg/kg |
| Cc1cc(CC(=O)O)n(C)c1C(=O)c1ccc(Cl)cc1 [ZOMEPIRAC] | 40 | – | – | 10 mg/kg | 1.75 mg/kg |
